Granule exo inh – lytic granule exocytosis inhibition | TALL-104 LAMP-1 surface exposure, flow cytometry; cells stimulated with thapsigargin and PMA | inhibition, % at 10 µM | 360,000 compounds, 0.66% hits;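 active means inhibition above about 55%, limit read from the data; inconclusive means no clear call, values can overlap the other calls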
NTR1 ag – NTR1 (human) agonism. P30989. NTR1-U2OS beta-arrestin-GFP spot imaging, agonist mode. activation, % at 20 µM. 330,000 compounds, 0.17% hits. AID 493036;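 active means activation at or above 40% of the spot to cytoplasm intensity ratio, with at least 20 cells analyzed; inconclusive means wells under 20 cells, flagged as cytotoxic or low count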;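 further: 0% = DMSO without peptide and 100% = 100 nM NTR1 peptide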
Bfl-1 A1 inh – inhibitors of the anti-apoptotic protein A1, read as caspase activation. MEF A1-2A-BIM cells, Caspase-Glo 3/7 luminescence, 3 h; percent of clofoctol response, vehicle zero. caspase activation, % (concentration not given with the values). 330,000 compounds, 0.066% hits. AID 2462;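 active means over half of replicate activation scores above 10%, or exactly half above 10 with the replicate mean above 10; inconclusive means replicate mean below 10 yet half the replicates above 10; inactive means over half of replicates below 10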
sPLA2-III inh – Blocks human group III sPLA2 activity; Q9NZ20; QFRET BODIPY PC-A2 liposome hydrolysis, fluorescence; inhibition, % at 12.2 µM; 370,000 compounds, 0.56% hits; AID 743126;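 active means inhibition above mean plus 3 SD of compounds lying within the high and low control bounds, cut at about 19% in these data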;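 further: 0% = median of test compound wells and 100% = no enzyme DMSO wells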
Target sequence (Q9NZ20 whole entry, looked up): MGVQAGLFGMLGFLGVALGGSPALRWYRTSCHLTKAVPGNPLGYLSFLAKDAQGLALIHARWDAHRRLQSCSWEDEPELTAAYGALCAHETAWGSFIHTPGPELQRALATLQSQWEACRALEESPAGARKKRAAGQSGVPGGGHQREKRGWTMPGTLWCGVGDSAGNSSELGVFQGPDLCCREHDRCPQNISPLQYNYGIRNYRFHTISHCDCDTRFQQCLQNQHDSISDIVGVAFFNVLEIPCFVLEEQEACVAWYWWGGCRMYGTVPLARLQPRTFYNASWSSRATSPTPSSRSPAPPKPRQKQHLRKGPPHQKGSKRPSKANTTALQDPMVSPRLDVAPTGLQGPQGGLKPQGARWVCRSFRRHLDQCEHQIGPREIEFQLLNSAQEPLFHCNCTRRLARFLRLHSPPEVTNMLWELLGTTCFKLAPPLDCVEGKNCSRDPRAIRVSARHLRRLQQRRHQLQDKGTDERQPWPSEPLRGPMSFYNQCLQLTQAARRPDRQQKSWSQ
MC4R ag barr – human MC4R agonism via beta-arrestin; P32245; U2OS MC4R beta-arrestin complementation, luminescence; percent of melanotan II response, DMSO zero; activation, % at 8.9 µM; 360,000 compounds, 0.98% hits; AID 540308;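 active means activation above a per-plate cutoff, the mean activation of sample wells on that plate plus 3 SD, cut at about 8% in these data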
MC4R antagonist – human MC4R antagonism in cAMP assay; P32245; MC4R-expressing cells, MTII-stimulated cAMP, LANCE TR-FRET; inhibition, % at 6.5 µM; 360,000 compounds, 0.48% hits; AID 540295;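 active means inhibition above its plate's cutoff, the mean of tested wells on that plate plus 3 SD, cut at about 29% in these data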;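 further: 0% = Melanotan II alone and 100% = Melanotan II plus saturating MCL0020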
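Assay system: U2OS-MC4R stable cell line; Also added: Melanotan II; Technique: Eu-cAMP/anti-cAMP TR-FRET, emission 671 nm; Times: 30-min compound, 1-h challenge, 1-h detection, room temperature.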
MC4R barr ag – human MC4R beta-arrestin agonism confirmation | U2OS MC4R beta-arrestin recruitment, luminescence; scaled DMSO 0%, Melanotan II 100% | activation, % at 8.9 µM | 2,400 compounds, 31% hits | shares compounds with MC4R ag barr;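 active means mean activation across replicates above the hit cutoff set in the earlier primary screen, cut at about 8% in these data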
MOR-DOR barr ag – OPRM1-OPRD1 heterodimer agonism counter-screen. activation, % at 9.2 µM. AID 602194. 2,400 compounds, 5.8% hits. U2OS PathHunter beta-arrestin, beta-gal luminescence; percent of deltorphin B response, DMSO zero. shares compounds with MC4R ag barr;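 active means mean activation across replicates exceeds the hit threshold derived in the earlier primary screen, cut at about 18% in these data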;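 further: 100% = deltorphin B at 0.9 µM final and 0% = DMSO alone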
Exocytosis CP01 – lytic granule exocytosis inhibition; shares compounds with Granule exo inh; TALL-104 cells, LAMP-1 externalization, flow cytometry; stimulated with PMA plus thapsigargin; inhibition, % at 10 µM; 1,500 compounds, 11% hits; in the data active means inhibition above about 60%;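 further: 0% = stimulated vehicle wells and 100% = unstimulated wells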
Starred values were filed as active, the others as inactive; ? = inconclusive; · = not tested or not shown. Shown are actives, neighbours in structure and some others; about 2.5% of the full set was active somewhere.

SMILES	Granule exo inh	NTR1 ag	Bfl-1 A1 inh	sPLA2-III inh	MC4R ag barr	MC4R antagonist	MC4R barr ag	MOR-DOR barr ag	others
O=C(CNS(=O)(=O)c1cc2ccccc2s1)N1CCN(c2ccccn2)CC1	·	·	·	-8.3	·	·	·	·
OC1(c2cccc(C(F)(F)F)c2)CCN(c2ncnc3c2[nH]c2ccc(F)cc23)CC1	96.1*	·	·	-27.5	9.8*	21.5	1.4	6.3	Exocytosis CP01=67.6*
O=C1c2cccnc2C(=O)N1Cc1ccc(S(=O)(=O)N2CCN(c3ccc(Cl)cc3)CC2)cc1	-1.0	2.8	1.1	1.4	11.0*	4.5	2.7	2.5
COc1ccc(-c2cc(NC(C)=O)c3ncc(-c4ccccc4)n3c2)c(OC)c1	94.0*	·	·	-2.4	32.5*	9.1	36.7*	2.4	Exocytosis CP01=96.2*
Cc1c(/C=N/n2cnnc2)c2ccccc2n1CCOc1ccc(Cl)cc1	1.4	12.4	-0.7	-9.4	7.3	-1.9	·	·
COc1ccc(S(=O)(=O)Nc2c(NC3CCCCC3)c3ccccc3oc2=O)cc1Cl	5.2	3.8	-0.1	-9.9	-1.4	-2.9	·	·
CC(C)c1ccccc1NC(=O)Nc1nc(C(N)Cc2ccc(C(F)(F)F)cc2)cs1 (stereo unspecified)	15.6	·	·	9.0	15.4*	6.9	13.5*	17.1
Cc1c(CN2CCN(c3ncc(Cc4ccccc4)cn3)CC2)c(=O)n(-c2ccccc2)n1C	·	·	·	-7.1	·	·	·	·
Cc1cc(N2CCN(c3nc(-c4ccc([N+](=O)[O-])cc4)cs3)CC2)c2ccccc2n1	66.4*	2.3	0.6	-5.7	18.5*	12.3	11.1*	6.6	Exocytosis CP01=79.5*
C=CCOc1cccc(/C=C/c2nc3ccccc3c(=O)[nH]2)c1	-3.8	0.1	-3.6	-8.2	23.6*	3.3	-0.3	3.6
Cc1cc(C)c(CN2CCN(CCCn3cnc(C(=O)Nc4ccc(C)c(C)c4)n3)CC2)c(C)c1	57.0*	·	·	-9.7	15.5*	0.8	23.8*	9.6	Exocytosis CP01=15.1
C=CCNC(=S)N1C[C@H]2CON(C)[C@H]2C[C@H]1c1ccccc1Br	·	·	·	2.1	·	·	·	·
COc1ccc(Cn2c(SCc3ccccc3C)nc3cc(OC)c(OC)cc3c2=N)cc1	95.8*	30.7	0.4	-8.6	26.3*	14.1	7.1	27.3*	Exocytosis CP01=59.2
CCc1cc2cc(C)ccc2nc1SCC(=O)NC1CCCC1	91.5*	6.8	0.0	2.0	10.9*	4.8	-0.6	7.9	Exocytosis CP01=-3.7
CCc1cc2c(-c3ccccc3)cc(=O)oc2cc1OCC(C)=O	31.7	7.6	-0.1	0.4	3.3	20.7	·	·
CC(OC(=O)c1nc(Cl)ccc1Cl)C(=O)c1ccccc1 (stereo unspecified)	-2.1	0.0	-0.6	7.0	-2.7	-1.9	·	·
COc1cccc(-c2cc(C(C)=O)c3n(c2=O)CCC3)c1OC	·	·	·	-1.6	·	·	·	·
CCc1ccc(NC(=O)c2ccc3c(c2)C(=O)N(CCOC)C3Nc2ccc(CC)cc2)cc1 (stereo unspecified)	0.7	1.3	2.4	-4.0	12.1*	0.9	2.7	8.7
Cc1cc(NC(=O)CN2C(=O)S/C(=C\c3ccccc3)C2=O)no1	-2.5	2.1	1.1	-5.3	26.0*	-3.2	3.9	9.0
CN(C)CCN(C(=O)/C=C/c1cccs1)c1nc2ccc(Br)cc2s1	32.8	-0.7	-0.1	-6.6	31.0*	4.1	12.3*	5.6
COC(=O)CN(C)C(=O)c1ccccc1OC1CCN(S(C)(=O)=O)CC1	0.2	1.9	-0.4	-1.1	-0.4	7.0	·	·
Cc1cccn2c(=O)c3cc(C(=O)NCCc4ccccc4)sc3nc12	92.1*	8.0	0.4	4.8	17.7*	-0.2	13.0*	2.8	Exocytosis CP01=-3.6
Cc1ccc(C(=O)COC(=O)c2cc(=O)[nH]c3ccccc23)cc1	1.3	1.0	1.9	6.1	-1.9	-8.3	·	·
CN(C)CCCN(C(=O)CCc1ccccc1)c1nc2ccc(Cl)cc2s1	72.1*	7.0	0.8	-18.7	10.6*	-4.2	31.1*	16.4	Exocytosis CP01=50.8
O=C(Nc1cccc(F)c1)OCCCN1CCC2(CCC(c3ccccc3)CC2)C1 (stereo unspecified)	·	·	·	5.3	·	·	·	·
SMILES	Granule exo inh	NTR1 ag	Bfl-1 A1 inh	sPLA2-III inh	MC4R ag barr	MC4R antagonist	MC4R barr ag	MOR-DOR barr ag	others
O=C(O)c1ccc([N+](=O)[O-])c2c1C(=O)c1ccccc1C2=O	4.1	0.7	-1.0	8.9	-1.1	-2.1	·	·
CCSc1ccc(C(=O)Nc2cccc(C)n2)cc1[N+](=O)[O-]	-1.6	1.3	-2.3	-0.4	36.5*	3.6	-2.0	6.8
COc1ccccc1N/C=C(\C#N)c1nc2ccccc2[nH]1	-1.7	-0.9	-0.1	3.0	11.1*	4.2	0.7	4.7
O=C(CSc1ncnc2nc[nH]c12)Nc1nnc(SCc2ccc(Cl)c(Cl)c2)s1	0.7	-1.2	-0.4	-42.3	16.2*	14.5	5.8	2.2
COc1cccc(-c2cnc3c(NC(C)=O)cc(-c4ccccc4OC)cn23)c1	75.9*	·	·	2.5	22.0*	19.4	14.6*	2.1	Exocytosis CP01=93.6*
Cc1cc(C)cc(C(=O)OCCCN(C)C2CN(Cc3cn(Cc4ccccc4F)nn3)S(=O)(=O)C2)c1 (stereo unspecified)	·	·	·	-8.5	·	·	·	·
CNC(=S)NNc1nc(-c2ccccc2)c2cc(Cl)ccc2n1	-2.3	0.2	0.5	13.1	-2.5	6.4	·	·
O=[N+]([O-])/C=C/c1cn(Cc2ccccc2)c2ccccc12	17.6	2.7	-0.1	-6.6	0.9	0.1	·	·
COc1ccc(C(=O)NC(=S)Nc2ccc3c4c(cccc24)CC3)cc1OC	-3.7	7.8	0.3	-7.6	12.9*	-4.5	7.5	2.4
COCc1ccc(C(=O)Nc2ccc(C(=O)O)cc2)o1	-3.7	-0.6	-0.9	6.1	-1.1	-0.1	·	·
CCOc1ccc2nc(SCC(=O)NC3CCCc4ccccc43)sc2c1 (stereo unspecified)	-1.4	3.7	0.5	14.5	30.9*	-6.1	2.0	2.8
Cc1cccc(S(=O)(=O)Nc2ccc(-c3nc4ccc(C)cc4s3)cc2)c1	74.8*	4.7	0.2	-95.6	16.0*	-0.2	-0.4	2.5	Exocytosis CP01=-11.1
O=C(NCc1cc(C(F)(F)F)ccc1Cl)c1cccc2c1C(=O)c1ccc(-c3ccc(OC(F)(F)F)cc3)cc1S2(=O)=O	·	-0.4	0.3	·	·	·	·	·
COc1cccc(NC(=O)C2C3C=CC4(O3)C2C(=O)N(CCCN2CCCC(C)C2)C4C(=O)NC2CCCCC2C)c1 (stereo unspecified)	-10.0	0.4	-0.3	-3.5	-0.1	0.7	·	·
COc1ccc2c(c1)[C@H]1[C@H](CO2)[C@H](c2ccccc2)[C@]2(C)C(=O)Nc3cc(C)ccc3C(=O)N12	11.0	-0.2	-0.1	-1.6	-0.8	5.0	·	·
CN(C)CCCN(C(=O)/C=C/c1cccs1)c1nc2ccc(F)cc2s1	10.3	-0.6	-0.1	-8.3	10.0*	-7.5	15.5*	7.7

Screening data: PubChem, several laboratories
